# According to ChEMBL document CHEMBL1157404, “Linear and cyclic peptides from the entomopathogenic bacterium Xenorhabdus nematophilus” (J Nat Prod, 2008):
# Activity calls are given as the source filed them. No cut-off for these calls is given here. Bridge positions count the residues as written; N and C are the ends. Square brackets hold non-standard residues; d marks the D form. Peptide text beside a SMILES is read from it. * marks the point of attachment. NMeF = CN[C@@H](Cc1ccccc1)C(=O)O; NMeL = CN[C@@H](CC(C)C)C(=O)O; NHPhenethyl = c1ccc(CCN*)cc1; PhAc = O=C(Cc1ccccc1)*; βAla = NCCC(=O)O
# Legend:
# Mammaliicoccus lentus [1] = assay: Antibacterial activity against Staphylococcus lentus DSM 6672; type: functional
# Artemia salina = assay: Toxicity against Artemia salina assessed as number of immotile nauplii per well after 24 hrs; type: organism-based
# How it was run: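 Compounds were serially diluted 2-fold over 50 to 0.781 µg/well in microplate wells, and the wells were dried before the brine shrimp nauplii were exposed.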
# Bacillus subtilis [2] = assay: Antibacterial activity against Bacillus subtilis DSM 347; type: functional
# Xanthomonas campestris [3] = assay: Antibacterial activity against Xanthomonas campestris DSM 2405; type: functional
# Pseudomonas syringae [4] = assay: Antibacterial activity against Pseudomonas syringae var.aptata DSM 50252; type: functional
# Ralstonia solanacearum [5] = assay: Antibacterial activity against Ralstonia solanacearum DSM 9544 at 40 ug/mL; type: functional, organism-based
# Erwinia amylovora [6] = assay: Antibacterial activity against Erwinia amylovora at 40 ug/mL; type: functional, organism-based
# Nakaseomyces glabratus = assay: Antifungal activity against Candida glabrata DSM 6425 at 40 ug/mL; type: functional, organism-based
# Escherichia coli = assay: Antibacterial activity against Escherichia coli K12 DSM 489 at 40 ug/mL; type: functional, organism-based
# Mammaliicoccus lentus [7] = assay: Antibacterial activity against Staphylococcus lentus DSM 6672 at 40 ug/mL; type: functional, organism-based
# Pseudomonas fluorescens [8] = assay: Antibacterial activity against Pseudomonas fluorescens NCIMB 10586 at 40 ug/mL; type: functional, organism-based
# Pseudomonas syringae [9] = assay: Antibacterial activity against Pseudomonas syringae var.aptata DSM 50252 at 40 ug/mL; type: functional, organism-based
# Xanthomonas campestris [10] = assay: Antibacterial activity against Xanthomonas campestris DSM 2405 at 40 ug/mL; type: functional, organism-based
# Bacillus subtilis [11] = assay: Antibacterial activity against Bacillus subtilis DSM 347 at 40 ug/mL; type: functional, organism-based
# Erwinia amylovora [12] = assay: Antibacterial activity against Erwinia amylovora; type: functional
# Ralstonia solanacearum [13] = assay: Antibacterial activity against Ralstonia solanacearum DSM 9544; type: functional
# Galleria mellonella = assay: Insecticidal activity against Galleria mellonella after 6 days; type: functional, organism-based
# How it was run: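 Oral toxicity test on greater wax moth larvae. Compounds were dissolved at 1 mg/mL in 50% aqueous EtOH. Larvae were held at 35 °C for 6 days, then mortality and ability to spin silk were recorded. Four replicates were run, with two for one compound.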
# Pseudomonas fluorescens [14] = assay: Antibacterial activity against Pseudomonas fluorescens NCIMB 10586; type: functional
Compound,Activity (Mammaliicoccus lentus [1]) [%],IC50 (Artemia salina) [µg/mL],MIC (Bacillus subtilis [2]) [µg/mL],MIC (Xanthomonas campestris [3]) [µg/mL],MIC (Pseudomonas syringae [4]) [µg/mL],Activity (Ralstonia solanacearum [5]),Activity (Erwinia amylovora [6]),Activity (Nakaseomyces glabratus),Activity (Escherichia coli),Activity (Mammaliicoccus lentus [7]),Activity (Pseudomonas fluorescens [8]),Activity (Pseudomonas syringae [9]),Activity (Xanthomonas campestris [10]),Activity (Bacillus subtilis [11]),MIC (Erwinia amylovora [12]) [µg/mL],MIC (Ralstonia solanacearum [13]) [µg/mL],Activity (Galleria mellonella),MIC (Pseudomonas fluorescens [14]) [µg/mL]
CC(C)CC(NC(=O)[C@@H](O)[C@@H](O)C1CCCN1)C1Cc2cccc(O)c2C(=O)O1 (stereo partly specified),70,9,20,40,40,,,,,,,,,,,,,
CC[C@H](C)C(=O)C(=O)NCCc1c[nH]c2ccccc12 [NEMATOPHIN],,50,,,,inactive,inactive,inactive,inactive,inactive,inactive,inactive,inactive,inactive,,,,
C[C@H]1OC(=O)CCNC(=O)[C@H](Cc2c[nH]c3ccccc23)NC(=O)[C@H](Cc2c[nH]c3ccccc23)NC(=O)[C@H]1NC(=O)Cc1ccccc1 [XENEAMATIDE] (PhAc-TWW[βAla]; ester 1-C),,,10,,10,,,,,,,,,,10,10,Active,10
CN[C@@H](CC(C)C)C(=O)N(C)[C@@H](Cc1ccccc1)C(=O)NCCc1ccccc1 [XENORTIDE A] (H-[NMeL]-[NMeF]-NHPhenethyl),,200,,,,inactive,inactive,inactive,inactive,inactive,inactive,inactive,inactive,inactive,,,,
CN[C@@H](CC(C)C)C(=O)N(C)[C@@H](Cc1ccccc1)C(=O)NCCc1c[nH]c2ccccc12 [XENORTIDE B],,200,,,,inactive,inactive,inactive,inactive,inactive,inactive,inactive,inactive,inactive,,,,
